Data: ChEMBL document CHEMBL4130542, “Daedophamide, a Cytotoxic Cyclodepsipeptide from a Daedalopelta sp. Sponge Collected in Indonesia” (2017)

Tests used:
Format in all cases: functional
[1] = tested on: MDA-MB-231; experiment: Cytotoxicity against human MDA-MB-231 cells after 48 hrs by sulforhodamine B assay; settings: MDA-MB-231, 48 h; for CC50: read-out: LC50 (the source's name)
Summary of the method: (§1)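 Human carcinoma lines (A-549 lung, MDA-MB-231 breast adenocarcinoma, HT-29 colorectal, PSN-1 pancreas). Cell survival estimated with the NCI algorithm. Three dose-response parameters derived: GI50 (50% growth inhibition vs control cells), TGI (total growth inhibition vs control) and LC50 (50% cell death vs control). GI50 calculated by a literature procedure.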

[2] = tested on: HT-29; experiment: Cytotoxicity against human HT-29 cells after 48 hrs by sulforhodamine B assay; settings: HT-29, 48 h; for CC50: read-out: LC50 (the source's name); summary of the method: as §1
[3] = tested on: A549; experiment: Cytotoxicity against human A549 cells after 48 hrs by sulforhodamine B assay; settings: A549, 48 h; for CC50: read-out: LC50 (the source's name); summary of the method: as §1
[4] = tested on: PSN1; experiment: Cytotoxicity against human PSN1 cells after 48 hrs by sulforhodamine B assay; settings: PSN1, 48 h; for CC50: read-out: LC50 (the source's name); summary of the method: as §1

SMILES: CO[C@H](C)[C@@H]1NC(=O)[C@H](CCC(N)=O)N(C)C(=O)[C@H](CC(C)C)NC(=O)[C@@H](CCCNC(=N)N)NC(=O)[C@@H](CO)NC(=O)[C@H](NC(=O)[C@@H](NC(=O)[C@H](O)[C@H](O)[C@H](CCCNC(=N)N)NC(=O)[C@@H](C)NC(=O)[C@H](C)[C@H](O)[C@H](C)C[C@H](C)CC(C)C)[C@@H](C)[C@@H](C)C(N)=O)[C@@H](C)OC(=O)[C@@H]2CCCCN2C(=O)[C@@H](CC(=O)O)NC1=O
- GI50 [1]: 300 nM
- TGI [1]: 600 nM
- CC50 [1]: 900 nM
- GI50 [2]: 600 nM
- TGI [2]: 800 nM
- CC50 [2]: 1300 nM
- GI50 [3]: 400 nM
- TGI [3]: 500 nM
- CC50 [3]: 700 nM
- GI50 [4]: 200 nM
- TGI [4]: 300 nM
- CC50 [4]: 600 nM

SMILES: COc1cccc2c1C(=O)c1c(O)c3c(c(O)c1C2=O)C[C@@](O)(C(=O)CO)C[C@@H]3O[C@H]1C[C@H](N)[C@H](O)[C@H](C)O1 [DOXORUBICIN]
- GI50 [1]: 200 nM
- TGI [1]: 500 nM
- CC50 [1]: 2400 nM
- GI50 [2]: 300 nM
- TGI [2]: 900 nM
- CC50 [2]: > 17200 nM
- GI50 [3]: 200 nM
- TGI [3]: 900 nM
- CC50 [3]: > 17200 nM
- GI50 [4]: 200 nM
- TGI [4]: 500 nM
- CC50 [4]: 3100 nM
